Drawing on ChEMBL document CHEMBL1153310, “New prostaglandin derivative for glaucoma treatment” (Bioorg Med Chem Lett, 2009), this text covers Activity and AUC for 3 compounds.

Data set [1] concerns Oryctolagus cuniculus. In words: Increase in glutathione levels in aqueous humor of normotensive pigmented rabbit at 0.008%, topical administration. In kind it is functional, Aqueous humor of eyeball. The gist of the method:
(§1)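 Normotensive rabbits given a single topical instillation at one of three dose levels. Aqueous humour centrifuged at 100.000g, 4 °C for 30 min. Supernatant diluted in phosphate-EDTA buffer and reacted with o-phthaldialdehyde (1 mg/ml) for 15 min at room temperature. Fluorescence read at ex 350/em 420 nm, calibrated with a GSH standard curve.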

Data set [2] deals with Oryctolagus cuniculus. In words: Increase in glutathione levels in aqueous humor of normotensive pigmented rabbit at 0.005%, topical administration. In kind it is functional, Aqueous humor of eyeball. The essentials:
as §1

For data set [3], the system named is Oryctolagus cuniculus. In words: Effect on intraocular pressure in carbomer-induced glaucoma in pigmented rabbit assessed as AUC at 0.005%, topical administration continuously for 5 days. In kind it is functional, organism-based. As to conditions: Eye. The gist of the method:
(§2)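 Glaucoma induced by carbomer injection into the anterior chamber; IOP checked every 30 min over the first 3 h, then at least three times daily until stabilized at high levels. Drug instilled topically, once (single-dose) or daily for 5 days (repeated). IOP measured by Tono-Pen tonometer; single-dose readings at 30, 60, 120 and 240 min; AUC in mm Hg h.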

Data set [4] is filed under the species Oryctolagus cuniculus. In words: Toxicity in New Zealand albino rabbit assessed as tolerability at 0.005% by Draize test. The settings on record: in vivo. In kind it is organism-based. The essentials: (§3)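 Ocular tolerability scored by Draize test in New Zealand albino rabbits at three concentrations, compared with placebo.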
The subject of data set [5] is Oryctolagus cuniculus. In words: Effect on intraocular pressure in carbomer-induced glaucoma in pigmented rabbit assessed as AUC at 0.005%, single topical administration measured over 4 hrs by tonometry. The settings on record: Eye.
Data set [6] relates to Oryctolagus cuniculus. As to the kind of experiment: Effect on intraocular pressure in carbomer-induced glaucoma in New Zealand albino rabbit assessed as AUC at 0.005%, topical administration measured after 4 hrs. Details: time < 4 hr. The settings on record: Eye. In kind it is functional, organism-based. The gist of the method: as §2
In data set [7] the test system is Oryctolagus cuniculus. In words: Reduction in intraocular pressure in carbomer-induced glaucoma in pigmented rabbit at 0.005%, topical administration continuously for 5 days relative to latanoprost. Details: scale not given: the % may be the effect or the level left. In kind it is functional, Eye. The essentials: as §2
The species named for data set [8] is Oryctolagus cuniculus. As to the kind of experiment: Toxicity in New Zealand albino rabbit assessed as tolerability at 0.01% by Draize test. In kind it is organism-based. The settings on record: in vivo. The gist of the method: as §3
Data set [9] has as its system Oryctolagus cuniculus. In words: Increase in glutathione levels in aqueous humor of carbomer-induced glaucomatous pigmented rabbit at 0.005%, topical administration continuously for 5 days by fluorimetry. In kind it is functional, Aqueous humor of eyeball. The gist of the method:
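Carbomer-glaucomatous rabbits given daily topical 0.005% instillation for 5 days. Aqueous humour centrifuged at 100.000g, 4 °C for 30 min. Supernatant diluted in phosphate-EDTA buffer and reacted with o-phthaldialdehyde (1 mg/ml) for 15 min at room temperature. Fluorescence read at ex 350/em 420 nm against a GSH standard curve, in pmol/ml.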

In data set [10] the test system is Oryctolagus cuniculus. As to the kind of experiment: Reduction in intraocular pressure in carbomer-induced glaucoma in pigmented rabbit at 0.005%, single topical administration measured over 4 hrs relative to latanoprost. Details: scale not given: the % may be the effect or the level left.
The test system of data set [11] is Oryctolagus cuniculus. In words: Increase in cGMP levels in aqueous humor of carbomer-induced glaucomatous pigmented rabbit at 0.005%, topical administration continuously for 5 days by radioimmunoassay. The format is functional, Aqueous humor of eyeball. The gist of the method: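 Aqueous humour taken after 5 days of daily topical instillation at 0.005%. Samples treated with 10% trichloroacetic acid and centrifuged. TCA extracted with 0.5 M tri-n-octylamine in 1,1,2-trichloro-1,2,2-trifluoroethane. cGMP quantified by radioimmunoassay using labelled cGMP.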

The species entered for data set [12] is Oryctolagus cuniculus. As to the kind of experiment: Toxicity in New Zealand albino rabbit assessed as tolerability at 0.008% by Draize test. The format is organism-based. As to conditions: in vivo. The gist of the method:
as §3

Data set [13] concerns Oryctolagus cuniculus. In words: Increase in glutathione levels in aqueous humor of normotensive pigmented rabbit at 0.01%, topical administration. The format is functional, Aqueous humor of eyeball. The essentials: as §1
For data set [14], the system named is Oryctolagus cuniculus. As to the kind of experiment: Reduction in intraocular pressure in carbomer-induced glaucoma in pigmented rabbit at 0.005%, topical administration for 1 day. The format is functional, Eye. The essentials:
as §2

The subject of data set [15] is Oryctolagus cuniculus. In words: Reduction in intraocular pressure in carbomer-induced glaucoma in albino rabbit at 0.005%, topical administration continuously measured after […]. In kind it is functional, Eye. The essentials:
as §2

For data set [16], the system named is Oryctolagus cuniculus. In words: Reduction in intraocular pressure in carbomer-induced glaucoma in pigmented rabbit at 0.005%, topical administration measured after 30 mins. In kind it is functional, Eye. The gist of the method: as §2
In data set [17] the test system is Oryctolagus cuniculus. In words: Reduction in intraocular pressure in carbomer-induced glaucoma in albino rabbit at 0.005%, topical administration measured after 240 mins. In kind it is functional, Eye. The essentials: as §2
Data set [18] has as its system Oryctolagus cuniculus. In words: Reduction in intraocular pressure in carbomer-induced glaucoma in pigmented rabbit at 0.005%, topical administration continuously for 4 days. In kind it is functional, Eye. The gist of the method: as §2
In data set [19] the test system is Oryctolagus cuniculus. In words: Reduction in intraocular pressure in carbomer-induced glaucoma in pigmented rabbit at 0.005%, topical administration measured after 120 mins. The format is functional, Eye. The essentials:
as §2

Data set [20] deals with Oryctolagus cuniculus. As to the kind of experiment: Reduction in intraocular pressure in carbomer-induced glaucoma in pigmented rabbit at 0.005%, topical administration continuously for 5 days. The format is functional, Eye. The essentials:
as §2

The subject of data set [21] is Oryctolagus cuniculus. In words: Reduction in intraocular pressure in carbomer-induced glaucoma in pigmented rabbit at 0.005%, topical administration measured after 240 mins. In kind it is functional, Eye. The gist of the method:
as §2

For data set [22], the system named is Oryctolagus cuniculus. In words: Reduction in intraocular pressure in carbomer-induced glaucoma in albino rabbit at 0.005%, topical administration measured after 60 mins. In kind it is functional, Eye. The essentials:
as §2

The subject of data set [23] is Oryctolagus cuniculus. As to the kind of experiment: Reduction in intraocular pressure in carbomer-induced glaucoma in pigmented rabbit at 0.005%, topical administration continuously for 2 days. In kind it is functional, Eye. The gist of the method: as §2
The subject of data set [24] is Oryctolagus cuniculus. As to the kind of experiment: Reduction in intraocular pressure in carbomer-induced glaucoma in albino rabbit at 0.005%, topical administration measured after 30 mins. The format is functional, Eye. The gist of the method:
as §2

The subject of data set [25] is Oryctolagus cuniculus. As to the kind of experiment: Reduction in intraocular pressure in carbomer-induced glaucoma in pigmented rabbit at 0.005%, topical administration continuously for 3 days. In kind it is functional, Eye. The gist of the method:
as §2

For data set [26], the system named is Oryctolagus cuniculus. As to the kind of experiment: Reduction in intraocular pressure in carbomer-induced glaucoma in albino rabbit at 0.005%, topical administration measured after 120 mins. In kind it is functional, Eye. The gist of the method: as §2
The subject of data set [27] is Oryctolagus cuniculus. As to the kind of experiment: Reduction in intraocular pressure in carbomer-induced glaucoma in pigmented rabbit at 0.005%, topical administration measured after 60 mins. In kind it is functional, Eye. The gist of the method: as §2

For the compound `O=C(CCC/C=C\C[C@@H]1[C@@H](CC[C@@H](O)CCc2ccccc2)[C@H](O)C[C@@H]1O)Oc1ccc(-c2cc(=S)ss2)cc1`, the Activity in data set [1] was 69.83 pmol/mL; in data set [2], 60.04 pmol/mL; in [4] it was “Non-toxic”; in data set [7] it was 27%; in data set [8], “Non-toxic”; in data set [9] it was 65.27 pmol/mL. The Activity is 30.8% in data set [10], 118 fmol/mL in data set [11], “Non-toxic” in [12] and 82.89 pmol/mL in [13]. Besides, the AUC in data set [3] is 2090 mmHg.hr; in data set [5], 75.2 mmHg.hr; in [6], 106 mmHg.hr.

For `CC(C)OC(=O)CCC/C=C\C[C@@H]1[C@@H](CC[C@@H](O)CCc2ccccc2)[C@H](O)C[C@@H]1O` [LATANOPROST], the Activity in [2] was found to be 38.7 pmol/mL; in data set [9], 36.44 pmol/mL; in data set [11], 71.8 fmol/mL. Moreover, the AUC in data set [3] is 2660 mmHg.hr; in data set [5] it was 109 mmHg.hr; in data set [6], 119 mmHg.hr.

As for `Oc1ccc(-c2cc(=S)ss2)cc1`, the Activity in [14] was found to be 26.7 mmHg; in data set [2], 58.3 pmol/mL; in [15] it was 25 mmHg; in [16], 30 mmHg; in data set [17], 25.2 mmHg; in [18] it was 22.2 mmHg. Further, the Activity in data set [19] turned out to be 26 mmHg; in [20], 22 mmHg; in [21] it was 23.5 mmHg; in data set [22], 28 mmHg; in data set [23], 26 mmHg; in data set [9], 60.4 pmol/mL. The Activity in [24] worked out at 29.5 mmHg; in data set [11], 122 fmol/mL; in [25], 23 mmHg; in data set [26], 26.2 mmHg; in data set [27], 29 mmHg.
